rRNA inh HTS: selective bacterial rRNA inhibition in E. coli. E. coli WT GFP vs humanized-ribosome RFP mutants, fluorescence, 24 h; hits give low values; DMSO median 0, no signal -100. GFP signal change (wild-type ribosome), % (no concentration beside the values). 350,000 compounds, 1.6% hits;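 active means significant combined selectivity score with lowered wild-type GFP, culture density cut under 30%, mutant RFP and density less affected; inactive means any of these conditions unmet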
PglD inh: inhibitors of Campylobacter jejuni PglD acetyltransferase; purified PglD enzyme, DTNB colorimetric CoA detection; inhibition, % at 12.5 µM; 360,000 compounds, 0.098% hits; AID 602405; in the data active means inhibition above about 16%, passing the limit was not always enough
XiGFP reactiv: X-chromosome reactivation activator; XiGFP mouse fibroblasts, % GFP-positive cells imaging, 3 d; cells co-treated with 5-aza-dC sensitizer; scaled so ellipticine positive control = 100%; activation, % at 7.58 µM; 360,000 compounds, 0.055% hits; AID 743238;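 active means mean normalized replicate activation at least 10% and every replicate at or above 10%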
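Assay system: SV40-immortalized XiGFP fibroblast cells, line 68-5-11; buffer or medium: DMEM plus 5-aza-dC sensitizer; compound: one concentration, pinned; timing: compounds 3 days, fix/stain 15 min at room temperature; benchmarks: positive control ellipticine, 6 µM final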
RAD52 inh: blocks human RAD52 DNA annealing; recombinant RAD52 DNA annealing, FRET fluorescence; 360,000 compounds, 0.46% hits; inhibition, % at 18.7 µM; P43351; AID 651710;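 active means every replicate showing at least 50% inhibition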
Target sequence (P43351 whole entry, looked up): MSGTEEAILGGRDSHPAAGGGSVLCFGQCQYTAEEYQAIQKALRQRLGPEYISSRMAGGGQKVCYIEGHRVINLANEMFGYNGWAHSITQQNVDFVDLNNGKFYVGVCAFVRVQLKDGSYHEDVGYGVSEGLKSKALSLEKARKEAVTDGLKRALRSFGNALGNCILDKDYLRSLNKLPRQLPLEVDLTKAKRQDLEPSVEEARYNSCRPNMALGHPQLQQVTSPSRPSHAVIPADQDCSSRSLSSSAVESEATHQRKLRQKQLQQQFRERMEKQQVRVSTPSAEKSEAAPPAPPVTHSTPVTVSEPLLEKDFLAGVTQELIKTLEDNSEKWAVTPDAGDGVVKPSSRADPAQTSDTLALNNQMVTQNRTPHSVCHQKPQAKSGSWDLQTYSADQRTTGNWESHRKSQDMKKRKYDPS
RAD54 branch: inhibitors of human RAD54 branch migration; Q92698; AID 602329; 360,000 compounds, 0.14% hits; RAD54 Holliday junction branch migration, FAM/BHQ fluorescence; inhibition, % at 10.4 µM;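 active means mean normalized replicate activity at least 40 and at least half of replicates scoring 40 or more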;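 further: inhibitors cause a drop in the FAM fluorescence signal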
E-sel inducer: E-selectin induction on HUVECs. P16581. HUVEC E-selectin immunofluorescence imaging; normalized: neutral wells 0, TNF-alpha wells 100. activation, % at 7.58 µM. 260,000 compounds, 0.37% hits. AID 686992;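 active means mean E-selectin-positive cell signal at least 10% of the positive control, reached in at least 60% of replicates, without over 20% cell loss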
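assay system = HUVEC, human umbilical vein endothelial cells | input = 3,000 HUVEC seeded per well | medium = EGM-2 growth medium on 0.1% gelatin-coated wells | dosing = one compound dose added by pin transfer | signal = immunofluorescence imaging | read-out basis = % PE-positive cells | control set = TNF-alpha, DMSO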
A number is an active result; i = inactive; nt = no result given. A selection: hits, their analogues and other compounds. The true share with any hit is near 2%.

SMILES | rRNA inh HTS | PglD inh | XiGFP reactiv | RAD52 inh | RAD54 branch | E-sel inducer
O=C1C(Sc2ccccc2)=C[C@@]2(O)CC[C@@H](O)[C@]1(Sc1ccccc1)[C@H]2O | -23 | nt | i | i | nt | i
O=[N+]([O-])c1ccc(NN=Cc2ccc(O)cc2O)nc1 | -22 | i | i | i | i | i
CCCCCCCCCCOC(=O)Cn1c(COc2ccccc2OC)[n+](C)c2ccccc21 | i | i | i | 75 | i | i
COc1cc(C(=O)NCC(=O)NNC(=O)C2COc3ccccc3O2)cc(OC)c1OC (stereo unspecified) | i | i | i | i | i | 152
C[C@@H]1CN([C@H](C)CO)C(=O)c2cc(NS(=O)(=O)c3ccc(F)cc3)ccc2O[C@H]1CN(C)CC1CC1 | i | i | i | i | i | i
C=C1CCC2[C@](C)(CO)[C@H](O)CC[C@@]2(C)[C@@H]1/C=C/C1=CCOC1=O (stereo partly specified) | nt | i | nt | i | i | nt
Cc1noc(C)c1NC(=O)N(C)C[C@@H]1Oc2c(NC(=O)Nc3ccc(F)cc3)cccc2C(=O)N([C@H](C)CO)C[C@@H]1C | i | i | i | i | i | i
CCOC(=O)C1(CC2CCCCO2)CCN(Cc2nc(C(C)C)cs2)CC1 (stereo unspecified) | -29.4 | nt | i | i | nt | i
O=C(CSc1nc2ccccc2s1)NCc1cc([N+](=O)[O-])ccc1O | -31 | i | i | i | i | i
C[C@H](CO)N1C[C@H](C)[C@H](CN(C)C(=O)Cc2ccccc2)OCCCC[C@H](C)Oc2ccc(NC(=O)c3ccccc3)cc2C1=O | i | i | i | i | i | nt
COc1ccccc1-c1nnc(NC(=O)CSc2nncn2C)s1 | i | nt | i | i | nt | 37
O=C(C[C@H]1CC[C@@H]2[C@H](COC[C@H](O)CN2C(=O)c2ccncc2)O1)NCc1ccc(-c2ccccc2)cc1 | i | i | i | i | i | i
CCCNC(=O)N1CC2(C1)[C@H](c1ccccc1)[C@@H](CO)N2CC1CCCC1 | i | nt | i | i | nt | i
COc1ccc(NC(=O)Nc2ccc3c(c2)C(=O)N([C@H](C)CO)C[C@@H](C)[C@H](CN(C)Cc2ccccc2)OCCCC[C@H](C)O3)cc1 | i | i | i | 59 | i | i
N#Cc1ccc(-c2ccc([C@@H]3[C@@H](CO)N4C(=O)CN(C(=O)C5CCC5)C[C@H]34)cc2)cc1 | i | nt | i | i | nt | i
CCN(CC)c1ccc2nc3ccc(N)cc3[n+](-c3ccccc3)c2c1 | i | i | i | i | 85 | 92
COc1ccc2c3c(n(C)c2c1)[C@@H](CO)N(C(=O)C1CCCCC1)CC31CN(C(=O)c2ccncc2)C1 | i | nt | i | nt | nt | nt
CC(=O)N1[C@H](CO)[C@@H](c2ccccc2)[C@@H]1CN(C)C(=O)CN1CCOCC1 | i | i | i | nt | i | i
CNC[C@@H]1Oc2ccc(NC(=O)NC(C)C)cc2CC(=O)N(C)C[C@@H]1C | i | nt | i | nt | nt | nt
O=C([C@H]1[C@H](CO)[C@H]2Cn3c(cccc3=O)[C@H]2N1CC1CCCC1)N1CCOCC1 | i | i | i | i | i | i
Cc1ccc(-c2ccc3c(c2)O[C@@H](CN(C)C(=O)C2CC2)[C@H](C)CN([C@@H](C)CO)S3(=O)=O)cc1 | i | i | i | i | i | i
O=c1[nH]c2ccccc2nc1-c1c[nH]c2ccccc12 | -25.6 | i | i | i | i | i
Cc1c(Nc2ccc3nonc3c2[N+](=O)[O-])c(=O)n(-c2ccccc2)n1C | i | nt | i | i | nt | nt
Cc1[nH]c2ccccc2c1CN1CCC(Cc2ccccc2)CC1 | -42.3 | i | i | i | i | i
COc1ccc(OC)c(NC(=O)Nc2c(O)ccc3ccccc23)c1 | -27 | i | i | i | i | i
SMILES | rRNA inh HTS | PglD inh | XiGFP reactiv | RAD52 inh | RAD54 branch | E-sel inducer
COc1ccc(S(=O)(=O)Nc2ccc3c(c2)C(=O)N([C@H](C)CO)C[C@H](C)[C@@H](CN(C)Cc2ccc(C(F)(F)F)cc2)O3)cc1 | i | i | i | i | i | i
CN(C)CC(=O)N1[C@@H]2Cn3c(ccc(-c4ccccc4)c3=O)[C@H]1[C@@H](C(=O)N1CCCCC1)[C@@H]2CO | i | i | i | i | i | i
Cc1cccc(C)c1NC(=O)CN1CCCC1 | i | nt | i | i | nt | i
COCC#Cc1ccc2c(c1)O[C@@H](CN(C)S(C)(=O)=O)[C@@H](C)CN([C@@H](C)CO)S2(=O)=O | i | i | i | i | i | i
CCN(Cc1ccccc1)c1ccccc1 | i | i | nt | i | i | nt
Cc1ccc(CSc2[nH]c(=O)ncc2C)cc1 | -18.7 | i | i | i | i | nt
CCCC(=O)OCCNc1cc(Sc2nccn2C)c2nonc2c1[N+](=O)[O-] | nt | nt | 23 | nt | nt | nt
Cc1ccc(Cn2nnnc2CN2CCC(O)(c3ccc(F)cc3)CC2)cc1 | -27 | i | nt | i | i | nt
Cc1ccc(S(=O)(=O)N[C@@H]2C=C[C@@H](CC(=O)NCCCN(C)C)O[C@@H]2CO)cc1 | i | i | i | i | i | i
Cc1cc(N/N=C/c2ccccc2F)nc(NCc2ccccc2)n1 | -30 | nt | i | i | nt | i
CCOc1cccc(CN(CC)CC2CCCN(CCc3cccc(OC)c3)C2)c1O (stereo unspecified) | i | i | i | i | i | i
Cc1ccc(N2C(=O)C(F)(F)C2c2ccccc2)cc1 (stereo unspecified) | i | i | i | i | i | i
CC[N+](CC)(CC#Cc1ccccc1)CC#Cc1ccccc1 | -45 | nt | i | i | nt | i
CC1=C(C(=O)OCc2ccccc2)C(c2ccc3ccccc3c2)NC(=O)N1CCCC(=O)O (stereo unspecified) | -16.0 | i | i | i | i | i
N#Cc1ccc(-c2ccc([C@@H]3[C@H]4CN(C(=O)C5CCCC5)CC(=O)N4[C@H]3CO)cc2)cc1 | i | nt | i | i | nt | i
O=C(C[C@@H]1CC[C@@H](NS(=O)(=O)c2ccccc2F)[C@H](CO)O1)NCCCN1CCOCC1 | i | i | i | i | i | i
CN(C)C(=O)c1cccc(-c2cnc3c(NC=O)cc(-c4cc(F)c(F)c(F)c4)cn23)c1 | i | i | i | i | i | i
O=C(C1CC1)N1CC(=O)N2[C@H](CO)[C@@H](c3ccc(-c4cccnc4)cc3)[C@@H]2C1 | i | nt | i | i | nt | i
Cc1nc(-c2ccc(NC(=O)c3ccccc3Br)cc2)cs1 | nt | nt | i | nt | nt | i
CC(=O)OCC1=C(C(=O)O)N2C(=O)C(NC(=O)c3ccc(COc4cccc(Cl)c4Cl)o3)C2SC1 (stereo unspecified) | -26 | i | i | i | i | i
CNC[C@H]1Oc2cc(C#Cc3ccc(OC)cc3)ccc2S(=O)(=O)N([C@H](C)CO)C[C@@H]1C | i | i | i | 55.6 | i | i
O=[N+]([O-])c1c(Nc2cccc(O)c2)cc(Cl)c2nonc12 | -45 | i | i | i | i | i
COc1ccc(NC(=O)N(C)C[C@H]2Oc3ccc(NS(=O)(=O)c4cn(C)cn4)cc3CC(=O)N([C@@H](C)CO)C[C@@H]2C)cc1 | i | i | i | i | i | i
CCOC(=O)c1ccc(NC(=O)/C=C/c2cccs2)cc1 | i | nt | i | i | nt | nt
Cc1cc(N2C(=O)C(O)=C(C(=O)c3cccs3)C2c2ccc(F)cc2)no1 (stereo unspecified) | -25.9 | nt | i | i | nt | nt
Cn1cc(/C=C2\SC(=O)N(c3ccc(O)cc3)C2=O)c2ccccc21 | -35 | i | i | i | i | i
